From ChEMBL document CHEMBL1147884, “Further studies on the effect of lysine at the C-terminus of the Dmt-Tic opioid pharmacophore” (Bioorg Med Chem, 2007)
Starred links: 1 amine or outer side, 2 acyl side, 3 side chain; linkers in the order of their positions; H or OH if unused. Non-standard residues stand in square brackets, D forms with d. Residues, ends and D or L forms follow the SMILES beside them. *: point of attachment. Dmt = Cc1cc(O)cc(C)c1C[C@H](N)C(=O)O; εLys = N[C@@H](CCCCN[*:1])C(=O)[*:2]; Tic = O=C(O)[C@@H]1Cc2ccccc2CN1; NHBn = c1ccc(CN*)cc1; NHPh = c1ccc(N*)cc1

Columns and labels:
Mu-type opioid receptor [1] = molecular target: Mu-type opioid receptor (Cavia porcellus, UniProt P97266); assay: Agonist activity at mu opioid receptor in Hartley guinea pig ileum assessed as inhibition of electrically-stimulated contraction; assay type: functional, tissue-based
In short: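 Myenteric plexus-longitudinal muscle strips (2-3 cm) from small intestine of male Hartley guinea pigs in organ bath, physiological buffer pH 7.5. Inhibition of electrically evoked contraction; IC50 (nM) from dose-response curves, mean ± SE of five or six separate tissue assays; endomorphin-2 as internal standard.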

[2] = molecular target: T1, Opioid receptors; mu & delta (Rattus norvegicus) (UniProt P33533+P33535); assay: Selectivity ratio of Ki for mu opioid receptor to Ki for delta opioid receptor; assay type: protein assay
[3] = molecular target: Delta-type opioid receptor (Mus musculus, UniProt P32300); assay: Antagonist activity at delta opioid receptor in mouse vas deferens assessed as inhibition of electrically-stimulated contraction; assay type: functional, tissue-based; conditions: read-out: pA2 (converted)
In short: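 Single mouse vas deferens in organ bath, balanced salt physiological buffer pH 7.5, electrically stimulated. Antagonism measured against δ-agonist deltorphin II; pA2 derived by Schild plot (method of Kosterlitz and Watt).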

[4] = molecular target: Delta-type opioid receptor (Rattus norvegicus, UniProt P33533); assay: Displacement of [3H]deltorphin 2 from delta opioid receptor in Sprague-Dawley rat brain P2 synaptosomal membrane
In short: (§1)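 Competition binding at equilibrium, 2.5 h at 23 °C, on rat brain P2 synaptosomes preincubated to remove endogenous opioids, stored at -80 °C in buffered 20% glycerol. Five to eight peptide doses, duplicate assays, 3-5 independent preparations. Filtration on polyethylenimine-soaked (0.1%) glass fibre filters, three washes in ice-cold buffered BSA; Ki by Cheng-Prusoff, mean ± SE.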

Mu-type opioid receptor [5] = molecular target: Mu-type opioid receptor (Rattus norvegicus, UniProt P33535); assay: Displacement of [3H]DAMGO 2 from mu opioid receptor in Sprague-Dawley rat brain P2 synaptosomal membrane; in short: as §1
[6] = molecular target: T1, Opioid receptors; mu & delta (Rattus norvegicus); assay: Selectivity ratio of Ki for rat delta opioid receptor to Ki for rat mu opioid receptor; assay type: protein assay

Chain of Delta-type opioid receptor (Rattus norvegicus, UniProt P33533) (P33533 whole entry): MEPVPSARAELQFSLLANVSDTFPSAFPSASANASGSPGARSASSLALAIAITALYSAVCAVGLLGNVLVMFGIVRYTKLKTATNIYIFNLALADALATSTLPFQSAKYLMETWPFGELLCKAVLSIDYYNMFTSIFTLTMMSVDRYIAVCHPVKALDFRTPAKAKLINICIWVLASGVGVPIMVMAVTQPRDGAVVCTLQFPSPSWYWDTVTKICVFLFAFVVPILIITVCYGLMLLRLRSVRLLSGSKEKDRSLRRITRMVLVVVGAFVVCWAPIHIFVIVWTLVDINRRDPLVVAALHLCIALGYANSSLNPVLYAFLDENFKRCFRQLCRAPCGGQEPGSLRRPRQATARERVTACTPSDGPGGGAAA
T1 sequence (P33533 whole entry, looked up): as the sequence (P33533 whole entry) above
T1 sequence (P33535 whole entry, looked up): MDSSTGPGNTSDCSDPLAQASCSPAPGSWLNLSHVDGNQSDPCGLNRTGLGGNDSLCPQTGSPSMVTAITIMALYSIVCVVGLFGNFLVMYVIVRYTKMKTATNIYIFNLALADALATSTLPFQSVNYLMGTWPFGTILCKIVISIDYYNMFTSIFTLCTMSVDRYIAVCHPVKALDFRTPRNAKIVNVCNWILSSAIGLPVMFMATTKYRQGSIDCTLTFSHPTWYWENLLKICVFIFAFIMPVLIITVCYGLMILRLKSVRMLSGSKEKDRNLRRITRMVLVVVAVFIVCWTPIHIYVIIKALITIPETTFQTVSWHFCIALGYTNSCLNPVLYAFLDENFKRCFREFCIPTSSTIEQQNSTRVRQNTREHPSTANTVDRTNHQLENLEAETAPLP
Chain of Mu-type opioid receptor (Rattus norvegicus, UniProt P33535) (P33535 whole entry): as the sequence (P33535 whole entry, looked up) above
Chain of Mu-type opioid receptor (Cavia porcellus, UniProt P97266) (P97266 whole entry): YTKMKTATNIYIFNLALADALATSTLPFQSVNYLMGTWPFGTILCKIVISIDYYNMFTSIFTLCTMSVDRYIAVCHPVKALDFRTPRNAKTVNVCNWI
Chain of Delta-type opioid receptor (Mus musculus, UniProt P32300) (P32300 whole entry): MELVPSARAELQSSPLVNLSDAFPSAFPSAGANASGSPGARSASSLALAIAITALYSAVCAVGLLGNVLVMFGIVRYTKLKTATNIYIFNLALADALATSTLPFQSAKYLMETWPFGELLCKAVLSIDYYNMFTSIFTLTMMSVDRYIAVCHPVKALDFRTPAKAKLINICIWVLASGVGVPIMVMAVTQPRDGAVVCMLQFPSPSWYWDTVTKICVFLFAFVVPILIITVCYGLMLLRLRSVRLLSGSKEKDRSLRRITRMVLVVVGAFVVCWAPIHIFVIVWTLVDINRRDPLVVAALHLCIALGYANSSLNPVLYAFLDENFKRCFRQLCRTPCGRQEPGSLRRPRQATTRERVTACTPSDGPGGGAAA

Structure (SMILES) | IC50 (Mu-type opioid receptor [1]) | Ratio Ki [2] | Kb [3] | Ki [4] | Ki (Mu-type opioid receptor [5]) | Ratio Ki [6]
CC(=O)N[C@@H](CCCCNC(=O)[C@@H]1Cc2ccccc2CN1C(=O)[C@@H](N)Cc1c(C)cc(O)cc1C)c1nc2ccccc2[nH]1 | 610 nM | 4.7 | 7.59 nM | 0.21 nM | 0.99 nM | –
CC(=O)N[C@@H](CCCCNC(=O)[C@@H]1Cc2ccccc2CN1C(=O)[C@@H](N)Cc1c(C)cc(O)cc1C)C(=O)Nc1ccccc1 | 486 nM | 11.7 | 6.61 nM | 0.22 nM | 2.57 nM | –
Cc1cc(O)cc(C)c1C[C@H](N)C(=O)N1Cc2ccccc2C[C@H]1C(=O)NCCCC[C@H](NC(=O)OCc1ccccc1)C(=O)NCc1ccccc1 | 1450 nM | 5.9 | 5.37 nM | 0.53 nM | 3.15 nM | –
Cc1cc(O)cc(C)c1C[C@H](N)C(=O)N1Cc2ccccc2C[C@H]1C(=O)NCCCC[C@H](N)C(=O)NCc1ccccc1 (H-[Dmt]-[Tic]-[εLys]-NHBn) | 553 nM | – | 15.5 nM | 1 nM | 0.6 nM | 1.7
Cc1cc(O)cc(C)c1C[C@H](N)C(=O)N1Cc2ccccc2C[C@H]1C(=O)NCCCC[C@H](N)c1nc2ccccc2[nH]1 | 434 nM | – | 8.13 nM | 2.64 nM | 1.02 nM | 2.6
Cc1cc(O)cc(C)c1C[C@H](N)C(=O)N1Cc2ccccc2C[C@H]1C(=O)NCCCC[C@H](N)C(=O)Nc1ccccc1 (H-[Dmt]-[Tic]-[εLys]-NHPh) | 515 nM | – | 12 nM | 2.02 nM | 0.89 nM | 2.3
Cc1cc(O)cc(C)c1C[C@H](N)C(=O)N1Cc2ccccc2C[C@H]1C(=O)NCCCC[C@H](NC(=O)OCc1ccccc1)c1nc2ccccc2[nH]1 | 618 nM | 3.2 | 15.1 nM | 0.86 nM | 2.78 nM | –
CC(=O)N[C@@H](CCCCNC(=O)[C@@H]1Cc2ccccc2CN1C(=O)[C@@H](N)Cc1c(C)cc(O)cc1C)C(=O)NCc1ccccc1 | 1990 nM | 16.3 | 8.51 nM | 0.21 nM | 3.43 nM | –
Cc1cc(O)cc(C)c1C[C@H](N)C(=O)N1Cc2ccccc2C[C@H]1C(=O)NCCCC[C@H](NC(=O)OCc1ccccc1)C(=O)Nc1ccccc1 | 711 nM | 5.7 | 5.89 nM | 0.47 nM | 2.67 nM | –
